Test results reported in PMC3447631 (Chemistry & biology, 2012).
Blank lines part the entries; values can stand above or below the compound they belong to.

Assays:
human insulin promoter = test: Human insulin promoter-GFP transgene assay in T6PNE cells; type: cell-based; conditions: for effect of reported HNF4α ligands on insulin promoter activity: 48 hours, 0.5 μM or 1 μM tamoxifen
In short: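 T6PNE cells carry a lentiviral human insulin promoter–GFP transgene. Cells were treated for 48 hours; where stated, tamoxifen was 0.5 or 1 μM and fatty acids 0.12 mM. The green channel was imaged and percent GFP+ cells normalized to total cells per well.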

HNF4α = molecular target: T1, HNF4α (Homo sapiens, UniProt P41235); test: DARTS assay in HepG2 cells; type: binding; conditions: HepG2, 20μM, 24hr, subtilisin
T1 sequence (P41235 1-474): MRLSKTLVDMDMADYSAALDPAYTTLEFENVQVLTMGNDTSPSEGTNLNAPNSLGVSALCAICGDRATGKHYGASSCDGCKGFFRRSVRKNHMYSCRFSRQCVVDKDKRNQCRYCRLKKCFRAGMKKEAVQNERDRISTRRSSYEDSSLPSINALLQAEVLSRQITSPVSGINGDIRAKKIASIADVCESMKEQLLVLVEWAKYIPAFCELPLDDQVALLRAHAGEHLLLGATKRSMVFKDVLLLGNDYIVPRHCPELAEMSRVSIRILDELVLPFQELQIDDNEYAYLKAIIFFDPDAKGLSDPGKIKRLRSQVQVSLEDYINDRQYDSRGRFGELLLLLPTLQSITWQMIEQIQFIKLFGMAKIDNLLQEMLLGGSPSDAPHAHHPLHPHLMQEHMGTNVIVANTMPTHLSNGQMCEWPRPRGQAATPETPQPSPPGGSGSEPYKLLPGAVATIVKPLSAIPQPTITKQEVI
In short: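 DARTS: HepG2 cells were treated with DMSO or test compound at 20μM for 24hr. Read-out is the ligand-induced change in HNF4α sensitivity to proteolysis.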

HNF4α DNA binding = molecular target: T2, HNF4α DNA binding (Homo sapiens, UniProt P41235); test: HNF4α DNA binding, HNF TransAM ELISA on HepG2 nuclear extracts; type: cell-based; conditions: HepG2 incubated overnight with compound
T2 sequence (P41235 1-474): T1 sequence (P41235 1-474)
In short: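 HepG2 cells were incubated overnight with test compound. Nuclear protein extracts (5μg) were added to wells bearing an oligonucleotide with an HNF4α binding site. Bound HNF4α was detected with an anti-HNF4α antibody (ELISA). Mean ± SD, n=3 biological replicates; Student's t-test.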

full-length HNF4α = full-length HNF4α (Rattus norvegicus, UniProt P22449); test: Direct binding by quenching of HNF4α aromatic amino acid fluorescence; conditions: Hill equation analysis
p57Kip2 expression = test: Kip2 mRNA in T6PNE cells; type: cell-based, human
In short: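 Kip2 mRNA in T6PNE cells measured by Q-PCR, normalized to 18s rRNA. Treated and DMSO vehicle cells were compared by Student's t-test.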

[1] = system: endogenous insulin promoter; test: Endogenous insulin mRNA; type: cell-based, human; conditions: for effect of fatty acid on insulin gene expression (quantitative RT-PCR): T6PNE, 1μM tamoxifen, 48 hours
In short: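 Q-PCR of endogenous insulin mRNA in T6PNE cells after 48 h exposure to test compound across a concentration series. For fatty acids, cells got 1μM tamoxifen plus fatty acid or DMSO vehicle for 48 hours before RNA harvest. Insulin mRNA was normalized to GAPDH or 18S rRNA; mean ± SE, n=3.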

PPARγ = type: cell-based; conditions: PPRE-Luc, HeLa
In short: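 HeLa cells were co-transfected with a PPRE-Luc reporter, with or without a PPARγ expression vector, then treated with test compound. Read-out was luciferase activity; mean ± SE, n=3.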

[2] = system: modified estrogen receptor (E47MER); test: Counterscreen: prevention of E47MER translocation; type: cell-based
HNF4α gene expression [3] = test: HNF4α mRNA expression in MIN6 cells; type: cell-based, murine; conditions: 0.08mM Oleate or 0.02mM Palmitate, 110 days
INS1 and INS2 genes = test: Insulin gene mRNA in MIN6 cells after prolonged fatty acid exposure; type: cell-based, murine; conditions: 0.08mM Oleate or 0.02mM Palmitate, 110 days
HNF4α gene expression [4] = test: HNF4α mRNA expression in T6PNE cells; type: cell-based, human; conditions: 48 hour treatment, with tamoxifen

Sequence of full-length HNF4α (P22449 whole entry): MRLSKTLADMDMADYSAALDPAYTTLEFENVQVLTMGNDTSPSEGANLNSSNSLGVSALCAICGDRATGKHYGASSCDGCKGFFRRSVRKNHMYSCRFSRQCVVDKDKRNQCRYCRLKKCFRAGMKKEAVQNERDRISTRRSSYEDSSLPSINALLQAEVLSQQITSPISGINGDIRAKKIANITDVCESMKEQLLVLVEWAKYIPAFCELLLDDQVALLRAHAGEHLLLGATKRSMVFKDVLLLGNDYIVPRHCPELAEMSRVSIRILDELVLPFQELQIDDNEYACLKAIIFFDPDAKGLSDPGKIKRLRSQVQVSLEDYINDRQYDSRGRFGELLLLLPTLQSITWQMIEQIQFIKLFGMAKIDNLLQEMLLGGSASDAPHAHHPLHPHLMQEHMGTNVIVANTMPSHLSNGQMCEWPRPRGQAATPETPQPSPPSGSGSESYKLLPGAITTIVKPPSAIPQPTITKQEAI

Compound: 3-methyl-2-nitronaphthofuran [Compound 5]
effect of reported HNF4α ligands on insulin promoter activity (human insulin promoter): none of these compounds had consistent and robust effects

effect on HNF4α protease sensitivity (DARTS) (HNF4α): no effect
effect on HNF4α DNA binding (HNF4α DNA binding): inactive
Compound: Cc1nc2ccccc2n1Cc1cc([N+](=O)[O-])ccc1O [BI6018]
activity in the insulin promoter assay (human insulin promoter): inactive

Hill coefficient of binding (full-length HNF4α): 0.6 ± 0.1
effect on HNF4α protease sensitivity (DARTS) (HNF4α): no effect
effect on HNF4α DNA binding (HNF4α DNA binding): inactive
Compound: CCCCCS(=O)(=O)NC(=O)c1ccc2nc(C)n(Cc3ccc(Cl)cc3Cl)c2c1 [FK614, reference compound]
effect on Kip2 expression (p57Kip2 expression): no effect
effect on endogenous insulin expression / insulin promoter activity ([1]; T6PNE cells): no effect
activity as PPARγ agonist (PPARγ): had activity as PPARγ agonists

Compound: CC(C)(CCCCCCCCCCC(C)(C)CC(=O)O)CC(=O)O [Medica-16, 3,3,14,14-tetramethylhexadecanedioic acid]
effect of reported HNF4α ligands on insulin promoter activity (human insulin promoter): none of these compounds had consistent and robust effects

Compound: CC(=O)O [acetic]
effect of fatty acid on insulin gene expression (quantitative RT-PCR) [1]: did not have an effect

Compound: CCCC(=O)O [butyric]
effect of fatty acid on insulin gene expression (quantitative RT-PCR) [1]: did not have an effect

estrogenic antagonism / tamoxifen-like activity (E47MER translocation) [2]: estrogenic antagonists
Compound: O=[N+]([O-])c1ccc2nc(-c3ccco3)[nH]c2c1 [compound 5816458]

Compound: CCCCC/C=C\C/C=C\CCCCCCCC(=O)O [linoleic acid]
effect of fatty acid on insulin gene expression (quantitative RT-PCR) [1]: inhibited

Compound: CCCCCCCC/C=C\CCCCCCCC(=O)O [oleate, reference compound]
effect of fatty acid on HNF4α gene in MIN6 (HNF4α gene expression [3]): inhibited
effect on INS2 gene in MIN6 (INS1 and INS2 genes): inhibited

Compound: CCCCCCCCCCCCCCCC(=O)O [palmitate, reference compound]
effect of fatty acid on HNF4α mRNA levels in T6PNE (HNF4α gene expression [4]): significantly inhibited
effect of fatty acid on HNF4α gene in MIN6 (HNF4α gene expression [3]): inhibited
effect on INS2 gene in MIN6 (INS1 and INS2 genes): inhibited
effect of fatty acid on insulin gene expression (quantitative RT-PCR) [1]: dose-dependent decrease
